Measurements taken from ChEMBL document CHEMBL2163323, “Characterization and solubilization of pyrrole-imidazole polyamide aggregates” (J Med Chem, 2012).

Columns and labels:
[1] = Solubility of the compound in 0.1 % DMSO/PBS solution assessed as radius of the aggregate particle at 4 uM measured over 10 mins by dynamic light scattering method; type: physicochemical; conditions: buffer
Procedure, shortened: (§1)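 DMSO stocks (1, 4, 10 mM) were centrifuged, then diluted 1000× into PBS (final 0.1% DMSO). Dynamic light scattering used a 659 nm laser at a 90° angle and 25 °C, with 10–15 s acquisitions over 10 min. Radius came from a cumulant fit of averaged autocorrelation functions at the lowest concentration giving 3× buffer signal. Values are SD of ≥3 independent measurements.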

[2] = Solubility of the compound in 0.1 % DMSO/PBS solution at 4 uM after 2 hrs by HPLC analysis; type: physicochemical; conditions: buffer
Procedure, shortened: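 A 4 mM DMSO stock was diluted 1000× into PBS, vortexed, sonicated 20 min at 25 °C and equilibrated 2 h at room temperature. After centrifugation for 20 min, the supernatant was analysed by HPLC at 310 nm against a standard curve. Maximum concentration was estimated from quantitation of the stock in 0.1% DMSO/water. Values are SD of ≥3 independent measurements.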

[3] = Solubility of the compound in 0.1 % DMSO/PBS solution at 4 uM after 2 hrs by HPLC analysis in presence of 35 mM dextrose; type: physicochemical; conditions: buffer
Procedure, shortened: (§2)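 The 4 mM DMSO stock was diluted 1000× into PBS containing 35 mM dextrose, 5 mM γCD, 50 mM HpβCD or 6 mg/mL hypromellose. Samples were sonicated 20 min at 25 °C, equilibrated 2 h at room temperature and centrifuged. The soluble fraction was measured by HPLC peak area at 310 nm against a standard curve. Values are SD of ≥3 independent measurements.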

[4] = Solubility of the compound in 0.1 % DMSO/PBS solution at 4 uM after 2 hrs by HPLC analysis in presence of 6 mg/ml hypromellose; type: physicochemical; conditions: buffer; procedure, shortened: as §2
[5] = Solubility of the compound in 0.1 % DMSO/PBS solution at 4 uM after 2 hrs by HPLC analysis in presence of 5 mM gamma-cyclodextrin; type: physicochemical; conditions: buffer; procedure, shortened: as §2
[6] = Solubility of the compound in 0.1 % DMSO/PBS solution assessed as radius of the aggregate particle at 1 uM measured over 10 mins by dynamic light scattering method; type: physicochemical; conditions: buffer; procedure, shortened: as §1
[7] = Plasma concentration of compound in C57Bl/6 mouse at 120 nmol, ip in 20 % DMSO/PBS vehicle measured after 1.5 hrs; type: ADME, organism-based
Procedure, shortened: (§3)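 C57bl/6 mice, 8–12 weeks old, received an IP injection of 200 μL PBS containing 120 nmol compound in the stated vehicle. Under isoflurane, blood was drawn retro-orbitally at three time points. Plasma from four mice was pooled (5 μL each), precipitated with methanol, spiked with Boc-Py-OMe as internal control, and quantified by HPLC at 310 nm against a standard curve.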

[8] = Solubility of the compound in 0.1 % DMSO/PBS solution at 4 uM after 2 hrs by HPLC analysis in presence of 50 mM 2-hydroxypropyl-beta-cyclodextrin; type: physicochemical; conditions: buffer; procedure, shortened: as §2
Plasma [9] = assay: Drug uptake in C57Bl/6 mouse plasma at 120 nmol, ip in 20 % DMSO/PBS vehicle measured after 24 hrs; type: ADME, organism-based; conditions: in vivo; procedure, shortened: as §3
Plasma [10] = assay: Drug uptake in C57Bl/6 mouse plasma at 120 nmol, ip in 1 % DMSO/80 mM HPbeta-CD/PBS vehicle measured after 24 hrs; type: ADME, organism-based; conditions: in vivo; procedure, shortened: as §3
[11] = Plasma concentration of compound in C57Bl/6 mouse at 120 nmol, ip in 1 % DMSO/80 mM HPbeta-CD/PBS vehicle measured after 1.5 hrs; type: ADME, organism-based; procedure, shortened: as §3
[12] = Solubility of the compound in 20 % DMSO/PBS; type: physicochemical; conditions: buffer
A549 [13] = assay: Drug uptake in human A549 cells incubated with mouse plasma isolated 4.5 hr post administration with compound measured after 16 hrs by confocal microscopy; type: ADME, cell-based
Procedure, shortened: (§4)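 A549 cells were seeded at 100k cells/mL in F-12K/10% FBS and allowed to adhere for 18 h at 37 °C in 5% CO2. Medium was replaced with 200 μL fresh medium plus 20 μL plasma. The plasma came from mice given 120 nmol IP in 20% DMSO/80 mM HpβCD/PBS. After 16 h, live cells were imaged by confocal microscopy (63× oil objective, fluorescein filters).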

A549 [14] = assay: Drug uptake in human A549 cells incubated with mouse plasma isolated 1.5 hr post administration with compound measured after 16 hrs by confocal microscopy; type: ADME, cell-based; procedure, shortened: as §4

Structure (SMILES) | Activity [1] [nm] | solubility [2] | other results
CN(CCCNC(=O)c1cccc(C(=O)O)c1)CCCNC(=O)c1cc(NC(=O)c2cc(NC(=O)c3cc(NC(=O)c4nc(NC(=O)C[C@H](CNC(=O)c5cc(NC(=O)c6cc(NC(=O)c7cc(NC(=O)c8nccn8C)cn7C)cn6C)cn5C)NC(=O)c5ccccc5)cn4C)cn3C)cn2C)cn1C | 127 | Insoluble | Activity [6]: 87 nm
CN(CCCNC(=O)c1cc(NC(=O)c2cc(NC(=O)c3cc(NC(=O)c4nc(NC(=O)C[C@@H](N)CNC(=O)c5cc(NC(=O)c6cc(NC(=O)c7cc(NC(=O)c8nccn8C)cn7C)cn6C)cn5C)cn4C)cn3C)cn2C)cn1C)CCCNC(=S)Nc1ccc(-c2c3ccc(=O)cc-3oc3cc(O)ccc23)c(C(=O)O)c1 | – | – | Activity [6]: 294 nm
CN(CCCNC(=O)c1cc(NC(=O)c2cc(NC(=O)c3cc(NC(=O)c4nc(NC(=O)C[C@H](CNC(=O)c5cc(NC(=O)c6cc(NC(=O)c7cc(NC(=O)c8nccn8C)cn7C)cn6C)cn5C)NC(=O)c5ccccc5)cn4C)cn3C)cn2C)cn1C)CCCNC(=S)Nc1ccc(-c2c3ccc(=O)cc-3oc3cc(O)ccc23)c(C(=O)O)c1 | – | – | Activity [6]: 147 nm
CN(CCCNC(=O)c1cccc(C(=O)O)c1)CCCNC(=O)c1cc(NC(=O)c2cc(NC(=O)c3cc(NC(=O)c4cc(NC(=O)[C@H](N)CCNC(=O)c5cc(NC(=O)c6cc(NC(=O)c7nc(NC(=O)c8nccn8C)cn7C)cn6C)cn5C)cn4C)cn3C)cn2C)cn1C | 124 | Insoluble | concentration at 1.5 h [7]: 13 µM; solubility [8]: soluble; solubility [3]: Insoluble; Drug uptake (Plasma [9]): Not Active; Drug uptake (Plasma [10]): Not Active; solubility [4]: soluble; solubility [5]: soluble; concentration at 1.5 h [11]: 13 µM
CN(CCCNC(=O)c1cccc(C(=O)O)c1)CCCNC(=O)c1cc(NC(=O)c2cc(NC(=O)c3cc(NC(=O)c4cc(NC(=O)C[C@H](CNC(=O)c5cc(NC(=O)c6cc(NC(=O)c7nc(NC(=O)c8nccn8C)cn7C)cn6C)cn5C)NC(=O)c5ccccc5)cn4C)cn3C)cn2C)cn1C | 176 | Insoluble | solubility [8]: soluble; Activity [6]: 123 nm
CN(CCCNC(=O)c1cc(NC(=O)c2cc(NC(=O)c3cc(NC(=O)c4cc(NC(=O)[C@H](N)CCNC(=O)c5cc(NC(=O)c6cc(NC(=O)c7nc(NC(=O)c8nccn8C)cn7C)cn6C)cn5C)cn4C)cn3C)cn2C)cn1C)CCCNC(=S)Nc1ccc(-c2c3ccc(=O)cc-3oc3cc(O)ccc23)c(C(=O)O)c1 | – | – | solubility [12]: Insoluble; Drug uptake (A549 [13]): Not Active; Drug uptake (A549 [14]): Active
CN(CCCNC(=O)c1cccc(C(=O)O)c1)CCCNC(=O)c1cc(NC(=O)c2cc(NC(=O)c3cc(NC(=O)c4nc(NC(=O)C[C@@H](N)CNC(=O)c5cc(NC(=O)c6cc(NC(=O)c7cc(NC(=O)c8nccn8C)cn7C)cn6C)cn5C)cn4C)cn3C)cn2C)cn1C | 104 | Insoluble | –
CN(CCCNC(=O)c1cccc(C(=O)O)c1)CCCNC(=O)c1cc(NC(=O)c2cc(NC(=O)c3cc(NC(=O)c4nc(NC(=O)[C@H](N)CCNC(=O)c5cc(NC(=O)c6cc(NC(=O)c7cc(NC(=O)c8nccn8C)cn7C)cn6C)cn5C)cn4C)cn3C)cn2C)cn1C | 182 | Insoluble | –

Now from value to compound, other results behind:

Activity [1] [nm] | solubility [2] | Structure (SMILES) | other results
74 | Insoluble | CC(=O)N[C@@H](CNC(=O)c1cc(NC(=O)c2cc(NC(=O)c3cc(NC(=O)c4nccn4C)cn3C)cn2C)cn1C)CC(=O)Nc1cn(C)c(C(=O)Nc2cc(C(=O)Nc3cc(C(=O)Nc4cc(C(=O)NCCCN(C)CCCNC(=O)c5cccc(C(=O)O)c5)n(C)c4)n(C)c3)n(C)c2)n1 | –
197 | Insoluble | Cn1cc2cc1C(=O)NCCCC(=O)Nc1cn(C)c(n1)C(=O)Nc1cn(C)c(n1)C(=O)Nc1cc(n(C)c1)C(=O)Nc1cc(n(C)c1)C(=O)NC[C@H](N)CC(=O)Nc1cc(n(C)c1)C(=O)Nc1cc(n(C)c1)C(=O)Nc1cc(n(C)c1)C(=O)N2 | solubility [3]: Insoluble; solubility [4]: soluble; solubility [5]: soluble
347 | Insoluble | Cn1cc2cc1C(=O)NC[C@H](N)CC(=O)Nc1cc(n(C)c1)C(=O)Nc1cc(n(C)c1)C(=O)Nc1cc(n(C)c1)C(=O)Nc1cc(n(C)c1)C(=O)NC[C@H](N)CC(=O)Nc1cn(C)c(n1)C(=O)Nc1cn(C)c(n1)C(=O)Nc1cc(n(C)c1)C(=O)N2 | –
182 | Insoluble | CC(=O)N[C@H]1CNC(=O)c2cc(cn2C)NC(=O)c2cc(cn2C)NC(=O)c2nc(cn2C)NC(=O)c2nc(cn2C)NC(=O)C[C@@H](NC(C)=O)CNC(=O)c2cc(cn2C)NC(=O)c2cc(cn2C)NC(=O)c2cc(cn2C)NC(=O)c2cc(cn2C)NC(=O)C1 | –
108 | Insoluble | CN(CCCNC(=O)c1cccc(C(=O)O)c1)CCCNC(=O)c1cc(NC(=O)c2cc(NC(=O)c3cc(NC(=O)c4cc(NC(=O)C[C@@H](N)CNC(=O)c5cc(NC(=O)c6cc(NC(=O)c7nc(NC(=O)c8nccn8C)cn7C)cn6C)cn5C)cn4C)cn3C)cn2C)cn1C | solubility [8]: soluble
100 | Insoluble | CC(=O)N[C@@H](CNC(=O)c1cc(NC(=O)c2cc(NC(=O)c3nc(NC(=O)c4nccn4C)cn3C)cn2C)cn1C)CC(=O)Nc1cc(C(=O)Nc2cc(C(=O)Nc3cc(C(=O)Nc4cc(C(=O)NCCCN(C)CCCNC(=O)c5cccc(C(=O)O)c5)n(C)c4)n(C)c3)n(C)c2)n(C)c1 | solubility [8]: soluble
